Results published in ChEMBL document CHEMBL4673403, “Development of a Hematopoietic Prostaglandin D Synthase-Degradation Inducer” (ACS Med Chem Lett, 2021).
pIC50: −log10 of the molar value. Activity calls are given as the source filed them. The rule behind the calls is not given here.

Tests used:
[1] = molecular target: T1, Hematopoietic prostaglandin D synthase (Homo sapiens, UniProt O60760); experiment: Induction of HPGDS degradation in human KU812 cells at 1 uM measured after 6 hrs in presence of TFC-007 by Western blot analysis; type: cell-based; settings: KU812 cell line
How it was run: (§1)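 KU812 cells incubated 6 h with 1 μM degrader or with the ligand mixture (TFC-007 plus pomalidomide, 1 μM each). Western blot H-PGDS/β-actin normalized to vehicle as 100; means ± SD, n = 3; two-tailed t test.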

[2] = molecular target: T1, Hematopoietic prostaglandin D synthase; experiment: Inhibition of HPGDS in human KU812 cells assessed as reduction in PGD2 level at 10 to 100 nM incubated for 24 hrs followed by A23187 treatment and measured after 30 mins and subsequent compound washout then further incubated for 6 hrs in compound-free medium by ELISA; type: cell-based; settings: KU812 cell line, dose 10-100 nM, time 1470.0 min
How it was run: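 KU812 cells exposed to compounds 24 h, washed four times, kept 6 h compound-free, then stimulated with 5 μM A23187 for 30 min; medium PGD2 measured. Means ± SD, n = 3; two-tailed t test.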

[3] = molecular target: T2, Protein cereblon/Hematopoietic prostaglandin D synthase (Homo sapiens) (UniProt O60760+Q96SW2); experiment: Protac activity at CRBN/HPGDS in human KU812 cells assessed as induction of HPGDS degradation at 10 to 100 nM incubated for 24 hrs followed by compound washout and further incubated for 6 hrs in compound-free medium by Western blot analysis; type: cell-based; settings: KU812 cell line, dose 10-100 nM
How it was run: (§2)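 KU812 cells incubated with compounds 24 h, washed four times, then held 6 h in compound-free medium. Western blot H-PGDS/β-actin normalized to vehicle as 100; means ± SD, n = 3; two-tailed t test.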

[4] = molecular target: T1, Hematopoietic prostaglandin D synthase; experiment: Inhibition of HPGDS in human KU812 cells assessed as reduction in PGD2 level at 10 to 100 nM incubated for 24 hrs followed by A23187 treatment and measured after 30 mins by ELISA; type: cell-based; settings: KU812 cell line, dose 10-100 nM, time 1470.0 min
How it was run: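 After 24 h compound exposure, KU812 cells stimulated with 5 μM A23187 for 30 min with compound still present; PGD2 measured in medium. Means ± SD, n = 3; two-tailed t test.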

[5] = tested on: KU812; experiment: Effect on HPGDS mRNA expression in human KU812 cells up to 1000 nM measured after 6 hrs by SYBR green based qRT-PCR analysis; type: functional, cell-based; settings: dose nM <=1000, time 6.0 hrs
How it was run: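 KU812 cells treated with the indicated concentrations for 6 h. H-PGDS mRNA expressed relative to vehicle, set to 1; means ± SD, n = 3; two-tailed Student's t test versus vehicle.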

[6] = Protac activity at CRBN/AKR1B1 in human KU812 cells assessed as reduction in AKR1B1 protein level up to 1000 nM measured after 24 hrs by Western blot analysis; settings: KU812 cell line, dose nM <=1000, time 24.0 hrs
[7] = tested on: Protein cereblon/Prostaglandin E synthase (Homo sapiens); experiment: Protac activity at CRBN/MPGES-1 in human KU812 cells assessed as reduction in MPGES-1 protein level up to 1000 nM measured after 24 hrs by Western blot analysis; settings: KU812 cell line, dose nM <=1000, time 24.0 hrs
[8] = molecular target: T2, Protein cereblon/Hematopoietic prostaglandin D synthase (Homo sapiens); experiment: Protac activity at CRBN/HPGDS in human MEG01s cells assessed as reduction in HPGDS protein level up to 1000 nM measured after 6 hrs by Western blot analysis; type: cell-based; settings: dose nM <=1000, time 6.0 hrs
[9] = molecular target: T2, Protein cereblon/Hematopoietic prostaglandin D synthase (Homo sapiens); experiment: Protac activity at CRBN/HPGDS in human KU812 cells assessed as induction of HPGDS degradation at 100 nM measured after 6 hrs in presence of ubiquitin-activating enzyme inhibitor MLN7243 by Western blot analysis; type: cell-based; settings: KU812 cell line
How it was run: (§3)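 KU812 cells given 100 nM degrader with or without 10 μM MG132 or 10 μM MLN7243 for 6 h. Western blot H-PGDS/β-actin normalized to vehicle as 100; means ± SD, n = 3.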

[10] = molecular target: T1, Hematopoietic prostaglandin D synthase; experiment: Inhibition of recombinant human HPGDS expressed in Escherichia coli BL21 (DE3) measured after 3 mins by spectrophotometric analysis
[11] = molecular target: T2, Protein cereblon/Hematopoietic prostaglandin D synthase (Homo sapiens); experiment: Protac activity at CRBN/HPGDS in human KU812 cells assessed as decrease in HPGDS protein level by measuring protein turnover at 100 nM measured within 6 hrs in presence of protein synthesis inhibitor cycloheximide by Western blot analysis; type: cell-based; settings: KU812 cell line
How it was run: (§4)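 KU812 cells given 10 μg/mL cycloheximide with or without 100 nM degrader for the indicated periods. H-PGDS/β-actin and cyclin B1/β-actin ratios by Western blot, normalized to time 0 control as 100; means ± SD, n = 3.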

[12] = molecular target: T2, Protein cereblon/Hematopoietic prostaglandin D synthase (Homo sapiens); experiment: Protac activity at CRBN/HPGDS in human KU812 cells assessed as induction of HPGDS degradation at 1 uM measured after 6 hrs by Western blot analysis; type: cell-based; settings: KU812 cell line; how it was run: as §1
[13] = molecular target: T2, Protein cereblon/Hematopoietic prostaglandin D synthase (Homo sapiens); experiment: Protac activity at CRBN/HPGDS in human KU812 cells assessed as induction of HPGDS degradation at 100 nM measured after 6 hrs in presence of proteasome inhibitor MG132 by Western blot analysis; type: cell-based; settings: KU812 cell line; how it was run: as §3
[14] = Solubility of the compound; type: physicochemical
[15] = molecular target: T2, Protein cereblon/Hematopoietic prostaglandin D synthase (Homo sapiens); experiment: Competitive binding affinity to HPGDS in human KU812 cells assessed as induction of CRBN-mediated degradation of HPGDS at 100 nM after 6 hrs in presence of excess pomalidomide by Western blot analysis; type: cell-based; settings: KU812 cell line
How it was run: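 KU812 cells given 100 nM degrader and/or 10 μM pomalidomide for 6 h. Western blot H-PGDS/β-actin normalized to vehicle as 100; means ± SD, n = 3.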

[16] = molecular target: Protein cereblon/G2/mitotic-specific cyclin-B1 (Homo sapiens) (UniProt P14635+Q96SW2); experiment: Protac activity at CRBN/Cyclin B1 in human KU812 cells assessed as decrease in cyclin B1 protein level by measuring protein turnover at 100 nM measured within 6 hrs in presence of protein synthesis inhibitor cycloheximide by Western blot analysis; type: cell-based; settings: KU812 cell line; how it was run: as §4
[17] = molecular target: T2, Protein cereblon/Hematopoietic prostaglandin D synthase (Homo sapiens); experiment: Protac activity at CRBN/HPGDS in human KU812 cells assessed as reduction in HPGDS protein level at 100 to 1000 nM measured after 3 hrs by Western blot analysis; type: cell-based; settings: KU812 cell line, dose 100-1000 nM
How it was run: (§5)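 KU812 cells exposed to graded concentrations for 3, 6 or 24 h. Western blot; H-PGDS/β-actin ratio normalized to vehicle control as 100; means ± SD, n = 3.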

[18] = molecular target: T1, Hematopoietic prostaglandin D synthase; experiment: Binding affinity to recombinant human HPGDS expressed in Escherichia coli BL21 (DE3) measured after 1 hr by fluorescence polarization assay
How it was run: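 Competitive binding to H-PGDS read by fluorescence polarization with a fluorescence probe.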

[19] = molecular target: T2, Protein cereblon/Hematopoietic prostaglandin D synthase (Homo sapiens); experiment: Protac activity at CRBN/HPGDS in human KU812 cells assessed as reduction in HPGDS protein level at >=10 nM measured after 6 to 24 hrs by Western blot analysis; type: cell-based; settings: KU812 cell line, dose nM >=10, time 6-24 hrs; how it was run: as §5
[20] = molecular target: T2, Protein cereblon/Hematopoietic prostaglandin D synthase (Homo sapiens); experiment: Protac activity at CRBN/HPGDS in human KU812 cells assessed as reduction in HPGDS protein level at >=10 nM measured after 3 hrs by Western blot analysis; type: cell-based; settings: KU812 cell line, dose nM >=10, time 3.0 hrs; how it was run: as §5
[21] = molecular target: Baculoviral IAP repeat-containing protein 2/Hematopoietic prostaglandin D synthase (Homo sapiens) (UniProt Q13490+O60760); experiment: SNIPER activity at IAP1/HPGDS in human KU812 cells assessed as reduction in HPGDS protein level up to 1000 nM measured after 6 hrs by Western blot analysis; type: cell-based; settings: KU812 cell line, dose nM <=1000, time 6.0 hrs
[22] = molecular target: T1, Hematopoietic prostaglandin D synthase; experiment: Inhibition of recombinant human HPGDS
[23] = molecular target: T1, Hematopoietic prostaglandin D synthase; experiment: Induction of HPGDS degradation in human KU812 cells at 1 uM measured after 6 hrs in presence of pomalidomide by Western blot analysis; type: cell-based; settings: KU812 cell line; how it was run: as §1
[24] = molecular target: T1, Hematopoietic prostaglandin D synthase; experiment: Inhibition of recombinant human HPGDS using [14C]-PGH2 as substrate preincubated for 1 min in presence of MgCl2 followed by substrate addition and measured after 45 mins by radioactive imaging analysis
[25] = molecular target: T2, Protein cereblon/Hematopoietic prostaglandin D synthase (Homo sapiens); experiment: Induction of CRBN-mediated HPGDS degradation in human KU812 cells at 10 to 100 nM incubated for 24 hrs followed by compound washout and further incubated for 6 hrs in compound-free medium by Western blot analysis; type: cell-based; settings: KU812 cell line, dose 10-100 nM; how it was run: as §2

**Q.** With Nc1cccc2c1C(=O)N(C1CCC(=O)NC1=O)C2=O (stereo not given) as the molecule, how does the Activity [1] read?
**A.** inactive

**Q.** With O=C1CCC(N2C(=O)c3cccc(NCCOCCOCCOCCOCCOCCC(=O)N4CCN(C(=O)C5CCN(c6ccc(NC(=O)c7cnc(Oc8ccccc8)nc7)cc6)CC5)CC4)c3C2=O)C(=O)N1 (stereo not given) as the molecule, how does the inhibition [2] read?
**A.** Active

**Q.** And the Activity [3]?
**A.** Active

**Q.** What about the inhibition [4] of the same molecule?
**A.** Active

**Q.** And the Activity [5]?
**A.** inactive

**Q.** And the Activity [6]?
**A.** inactive

**Q.** What about the Activity [7] of the same molecule?
**A.** inactive

**Q.** And the Activity [8]?
**A.** Active

**Q.** What about the Activity [9] of the same molecule?
**A.** inactive

**Q.** What about the pIC50 [10] of the same molecule?
**A.** 6.58

**Q.** And the Activity [11]?
**A.** Active

**Q.** And the Activity [12]?
**A.** Active

**Q.** And the Activity [13]?
**A.** inactive

**Q.** What about the solubility [14] of the same molecule?
**A.** Soluble

**Q.** What about the Activity [15] of the same molecule?
**A.** inactive

**Q.** What about the Activity [16] of the same molecule?
**A.** inactive

**Q.** What about the Activity [17] of the same molecule?
**A.** Active

**Q.** And the pIC50 [18]?
**A.** 6.49

**Q.** And the Activity [19]?
**A.** Active

**Q.** And the Activity [20]?
**A.** Active

**Q.** Which Activity [21] does the source give for CN[C@@H](C)C(=O)N[C@H](C(=O)N1CCC[C@H]1c1nc(C(=O)c2cccc(OCCOCCOCC(=O)N3CCN(C(=O)C4CCN(c5ccc(NC(=O)c6cnc(Oc7ccccc7)nc6)cc5)CC4)CC3)c2)cs1)C1CCCCC1 here?
**A.** inactive

**Q.** What does the source list for CN1C(=O)CCC(N2C(=O)c3cccc(NCCOCCOCCOCCOCCOCCC(=O)N4CCN(C(=O)C5CCN(c6ccc(NC(=O)c7cnc(Oc8ccccc8)nc7)cc6)CC5)CC4)c3C2=O)C1=O (stereo not given)?
**A.** inhibition [2]: inactive; Activity [3]: inactive; inhibition [4]: Active; pIC50 [10]: 6.49; solubility [14]: Soluble; pIC50 [18]: 6.49

**Q.** With CON(C)C(=O)c1[nH]c(C)c(-c2nc3cc(C(=O)c4ccccc4)ccc3[nH]2)c1C as the molecule, how does the pIC50 [22] read?
**A.** 7.64

**Q.** What does the source list for O=C(Nc1ccc(N2CCC(C(=O)N3CCOCC3)CC2)cc1)c1cnc(Oc2ccccc2)nc1?
**A.** inhibition [2]: inactive; inhibition [4]: Active; pIC50 [10]: 7.15; Activity [23]: inactive; pIC50 [24]: 7.15; Activity [25]: inactive; pIC50 [18]: 6.49
